Measured values from ChEMBL document CHEMBL4325855 (Eur J Med Chem, 2019).
Calls of active or inactive are those of the source. The calls are words filed in the database; no cut-off is given here.

Key:
[1] = target: T1, Mitogen-activated protein kinase 9 (Homo sapiens, UniProt P45984); test: Inhibition of ligand binding to human full-length JNK2 (M1 to Q382 residues) expressed in HEK293 cells at 10 uM measured after 1 hr by Kinomescan method relative to control; type: cell-based
Method in brief: (§1)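 Binding ran 1 h at room temperature. Kinase not bound to compound was captured by an immobilized affinity ligand and measured by qPCR, in duplicate.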
Target sequence in this assay (P45984 whole entry, looked up, the tested form may be a part): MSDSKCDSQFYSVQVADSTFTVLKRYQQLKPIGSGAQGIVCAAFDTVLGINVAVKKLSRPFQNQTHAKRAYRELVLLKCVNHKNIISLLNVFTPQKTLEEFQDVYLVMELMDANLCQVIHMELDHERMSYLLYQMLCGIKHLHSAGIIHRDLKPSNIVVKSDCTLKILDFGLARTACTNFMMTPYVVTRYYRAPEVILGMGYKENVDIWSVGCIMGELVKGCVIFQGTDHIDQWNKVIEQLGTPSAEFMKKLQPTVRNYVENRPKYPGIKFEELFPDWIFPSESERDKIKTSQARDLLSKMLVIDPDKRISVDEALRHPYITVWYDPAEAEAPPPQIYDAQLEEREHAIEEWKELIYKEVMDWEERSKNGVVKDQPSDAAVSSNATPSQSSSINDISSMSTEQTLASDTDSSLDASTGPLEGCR

[2] = target: T2, c-Jun N-terminal kinase, JNK (Homo sapiens, UniProt P45983+P53779+P45984); test: Inhibition of JNK in human THP1-Blue cells assessed as reduction in LPS-induced NFkappaB/AP1 activation preincubated for 30 mins followed by LPS-stimulation and measured after 24 hrs by quanti-blue staining based alkaline phosphatase reporter gene assay; type: cell-based
[3] = target: T3, High affinity nerve growth factor receptor (Homo sapiens, UniProt P04629); test: Inhibition of ligand binding to human partial length TRKA (G475 to G790 residues) expressed in HEK293 cells at 10 uM measured after 1 hr by Kinomescan method relative to control; type: cell-based; method in brief: as §1
Target sequence in this assay (P04629 33-796 limits assumed): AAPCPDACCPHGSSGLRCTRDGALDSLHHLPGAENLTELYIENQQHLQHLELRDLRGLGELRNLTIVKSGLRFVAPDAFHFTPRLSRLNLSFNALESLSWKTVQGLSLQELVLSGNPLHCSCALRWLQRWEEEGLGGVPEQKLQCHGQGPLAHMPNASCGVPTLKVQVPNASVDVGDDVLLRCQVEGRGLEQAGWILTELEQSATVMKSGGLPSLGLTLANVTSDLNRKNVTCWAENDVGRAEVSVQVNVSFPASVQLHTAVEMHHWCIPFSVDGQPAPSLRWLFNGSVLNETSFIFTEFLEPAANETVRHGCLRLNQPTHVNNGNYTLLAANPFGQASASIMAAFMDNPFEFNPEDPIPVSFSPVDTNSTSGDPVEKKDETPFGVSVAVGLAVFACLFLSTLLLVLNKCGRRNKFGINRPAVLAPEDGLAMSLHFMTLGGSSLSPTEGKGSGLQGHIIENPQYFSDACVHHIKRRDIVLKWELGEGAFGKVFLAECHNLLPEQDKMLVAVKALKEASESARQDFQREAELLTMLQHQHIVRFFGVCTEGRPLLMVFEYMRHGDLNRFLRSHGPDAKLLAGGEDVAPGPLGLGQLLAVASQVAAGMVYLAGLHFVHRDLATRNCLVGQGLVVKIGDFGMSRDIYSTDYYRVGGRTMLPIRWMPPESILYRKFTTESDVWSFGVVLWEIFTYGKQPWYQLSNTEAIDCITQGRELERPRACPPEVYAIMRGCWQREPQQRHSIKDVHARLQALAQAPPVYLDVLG

[4] = target: T3, High affinity nerve growth factor receptor; test: Binding affinity to human partial length TRKA (G475 to G790 residues) expressed in HEK293 cells measured after 1 hr by Kinomescan method; type: cell-based
Target sequence in this assay (P04629 whole entry, the tested form may be a part): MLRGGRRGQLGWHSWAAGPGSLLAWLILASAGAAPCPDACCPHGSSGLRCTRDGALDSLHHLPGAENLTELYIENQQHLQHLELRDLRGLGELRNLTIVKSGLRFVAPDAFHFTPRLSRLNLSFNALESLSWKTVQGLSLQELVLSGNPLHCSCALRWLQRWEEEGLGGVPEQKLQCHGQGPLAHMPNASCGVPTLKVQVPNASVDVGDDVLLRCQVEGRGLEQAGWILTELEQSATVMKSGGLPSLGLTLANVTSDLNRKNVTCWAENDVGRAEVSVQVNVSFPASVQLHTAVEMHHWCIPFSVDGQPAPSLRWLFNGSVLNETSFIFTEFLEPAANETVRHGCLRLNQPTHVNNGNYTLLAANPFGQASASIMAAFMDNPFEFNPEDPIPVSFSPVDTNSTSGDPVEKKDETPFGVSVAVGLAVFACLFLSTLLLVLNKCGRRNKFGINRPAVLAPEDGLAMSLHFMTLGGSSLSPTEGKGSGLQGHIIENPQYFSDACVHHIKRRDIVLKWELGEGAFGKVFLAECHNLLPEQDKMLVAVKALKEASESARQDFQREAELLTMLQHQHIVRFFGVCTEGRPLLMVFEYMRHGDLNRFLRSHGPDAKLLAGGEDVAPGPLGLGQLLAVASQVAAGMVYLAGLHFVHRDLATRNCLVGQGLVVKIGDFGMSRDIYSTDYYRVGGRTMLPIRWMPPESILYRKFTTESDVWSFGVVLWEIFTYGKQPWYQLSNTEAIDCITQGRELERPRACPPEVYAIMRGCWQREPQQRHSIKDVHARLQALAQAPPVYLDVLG

[5] = target: T4, Mitogen-activated protein kinase 10 (Homo sapiens, UniProt P53779); test: Inhibition of ligand binding to human partial length JNK3 (V28 to Q422 residues) expressed in HEK293 cells at 10 uM measured after 1 hr by Kinomescan method relative to control; type: cell-based; method in brief: as §1
T4 sequence (P53779 whole entry, the tested form may be a part): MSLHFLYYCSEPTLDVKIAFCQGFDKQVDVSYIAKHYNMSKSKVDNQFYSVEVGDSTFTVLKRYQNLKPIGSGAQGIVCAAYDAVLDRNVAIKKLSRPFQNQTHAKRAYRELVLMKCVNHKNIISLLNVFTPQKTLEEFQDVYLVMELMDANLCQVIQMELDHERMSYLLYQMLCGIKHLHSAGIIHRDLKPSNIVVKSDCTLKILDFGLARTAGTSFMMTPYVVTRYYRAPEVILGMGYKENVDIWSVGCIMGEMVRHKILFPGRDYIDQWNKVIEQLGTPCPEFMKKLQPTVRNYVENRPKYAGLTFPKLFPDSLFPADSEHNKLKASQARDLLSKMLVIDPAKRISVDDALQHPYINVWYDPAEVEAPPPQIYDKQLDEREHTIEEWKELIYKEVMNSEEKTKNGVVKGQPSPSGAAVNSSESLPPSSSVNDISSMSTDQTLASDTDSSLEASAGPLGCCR

[6] = Lipophilicity, log P of the compound; type: physicochemical; conditions: octanol/water
[7] = target: T5, Mitogen-activated protein kinase 8 (Homo sapiens, UniProt P45983); test: Inhibition of ligand binding to human full-length JNK1 (M1 to Q384 residues) expressed in HEK293 cells at 10 uM measured after 1 hr by Kinomescan method relative to control; type: cell-based; method in brief: as §1
T5 sequence (P45983 whole entry, the tested form may be a part, canonical isoform): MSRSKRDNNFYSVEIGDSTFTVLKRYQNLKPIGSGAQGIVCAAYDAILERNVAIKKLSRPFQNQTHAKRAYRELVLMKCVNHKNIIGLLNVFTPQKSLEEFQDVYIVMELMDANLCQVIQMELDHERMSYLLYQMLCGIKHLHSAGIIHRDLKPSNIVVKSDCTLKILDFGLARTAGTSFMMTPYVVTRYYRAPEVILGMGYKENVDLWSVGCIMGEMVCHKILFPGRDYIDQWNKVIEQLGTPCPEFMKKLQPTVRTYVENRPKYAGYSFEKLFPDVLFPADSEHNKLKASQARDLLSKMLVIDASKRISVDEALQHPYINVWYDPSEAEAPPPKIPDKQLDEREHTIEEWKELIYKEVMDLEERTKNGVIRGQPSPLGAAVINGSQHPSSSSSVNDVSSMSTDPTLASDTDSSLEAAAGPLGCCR

[8] = target: Casein kinase I isoform delta (Homo sapiens) (UniProt P48730); test: Inhibition of ligand binding to human full-length CK1delta (M1 to K409 residues) expressed in bacterial expression system at 10 uM measured after 1 hr by Kinomescan method relative to control; method in brief: as §1
Chain of Casein kinase I isoform delta (Homo sapiens) (P48730 whole entry, looked up, the tested form may be a part, canonical isoform): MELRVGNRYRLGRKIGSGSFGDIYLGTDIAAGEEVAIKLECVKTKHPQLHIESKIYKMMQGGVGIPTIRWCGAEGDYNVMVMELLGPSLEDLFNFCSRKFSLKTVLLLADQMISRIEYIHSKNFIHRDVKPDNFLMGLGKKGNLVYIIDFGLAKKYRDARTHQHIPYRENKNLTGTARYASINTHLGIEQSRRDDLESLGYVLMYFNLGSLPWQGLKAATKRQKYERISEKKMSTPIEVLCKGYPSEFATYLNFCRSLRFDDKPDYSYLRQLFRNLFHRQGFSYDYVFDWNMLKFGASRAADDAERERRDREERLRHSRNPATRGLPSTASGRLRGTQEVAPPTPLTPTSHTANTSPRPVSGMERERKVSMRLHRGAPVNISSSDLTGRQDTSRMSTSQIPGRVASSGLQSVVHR

[9] = target: T2, c-Jun N-terminal kinase, JNK; test: Inhibition of JNK in human MONO-MAC-6 cells assessed as reduction in LPS-induced IL6 production preincubated for 30 mins followed by LPS-stimulation and measured after 24 hrs by ELISA; type: cell-based
Method in brief: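 MonoMac-6 cells, 2 × 10^5/well in medium with 3% endotoxin-free FBS, were pretreated 30 min with compound or DMSO, then stimulated with 250 ng/ml LPS for 24 h. IL-6 in the supernatant was measured by human IL-6 ELISA. IC50 came from percent inhibition vs log concentration (at least five points); triplicate samples, representative of three experiments.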

[10] = target: BDNF/NT-3 growth factors receptor (Homo sapiens, UniProt Q16620); test: Binding affinity to human partial length TRKB (Q547 to G838 residues) expressed in HEK293 cells measured after 1 hr by Kinomescan method; type: cell-based
Chain of BDNF/NT-3 growth factors receptor (Q16620 whole entry, the tested form may be a part): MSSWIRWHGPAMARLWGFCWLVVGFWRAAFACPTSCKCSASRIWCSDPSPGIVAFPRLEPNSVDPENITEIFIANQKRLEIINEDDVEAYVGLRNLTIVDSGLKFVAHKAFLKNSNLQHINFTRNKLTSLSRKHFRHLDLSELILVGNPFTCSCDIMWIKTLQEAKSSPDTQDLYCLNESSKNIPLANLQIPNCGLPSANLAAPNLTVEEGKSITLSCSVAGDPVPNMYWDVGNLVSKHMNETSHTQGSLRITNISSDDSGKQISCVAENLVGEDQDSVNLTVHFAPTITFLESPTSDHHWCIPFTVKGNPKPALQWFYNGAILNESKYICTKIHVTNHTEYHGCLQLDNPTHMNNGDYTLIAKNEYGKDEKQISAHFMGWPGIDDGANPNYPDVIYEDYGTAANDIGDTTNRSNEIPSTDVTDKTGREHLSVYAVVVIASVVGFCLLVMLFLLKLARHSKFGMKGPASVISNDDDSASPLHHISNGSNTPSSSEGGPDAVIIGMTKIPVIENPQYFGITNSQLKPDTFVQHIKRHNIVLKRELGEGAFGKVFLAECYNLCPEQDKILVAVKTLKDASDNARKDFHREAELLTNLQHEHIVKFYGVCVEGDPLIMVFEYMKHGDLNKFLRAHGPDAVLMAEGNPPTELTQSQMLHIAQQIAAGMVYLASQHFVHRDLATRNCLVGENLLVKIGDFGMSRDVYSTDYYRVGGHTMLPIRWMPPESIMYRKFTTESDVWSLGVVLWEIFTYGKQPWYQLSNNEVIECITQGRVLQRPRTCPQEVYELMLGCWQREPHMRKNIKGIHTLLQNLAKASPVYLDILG

[11] = target: T5, Mitogen-activated protein kinase 8; test: Binding affinity to human full-length JNK1 (M1 to Q384 residues) expressed in HEK293 cells measured after 1 hr by Kinomescan method; type: cell-based
Method in brief: (§2)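 Competition binding on a phage-display/cell-expressed kinase platform; each compound incubated with kinase 1 h at room temperature. Unbound kinase was captured on an immobilized affinity ligand and quantified by qPCR. N.A. means no inhibition below 40 µM.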

[12] = target: T1, Mitogen-activated protein kinase 9; test: Binding affinity to human full-length JNK2 (M1 to Q382 residues) expressed in HEK293 cells at <40 uM after 1 hr by Kinomescan method; type: cell-based
Method in brief: (§3)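 Competition binding on a phage-display/cell-expressed kinase platform; each compound incubated with kinase 1 h at room temperature. Unbound kinase was captured on an immobilized affinity ligand and quantified by qPCR. […] N.A. means no inhibition below 40 µM.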
Target sequence in this assay (P45984 whole entry, looked up, the tested form may be a part): as the sequence (P45984 whole entry, looked up, the tested form may be a part) above

[13] = target: T4, Mitogen-activated protein kinase 10; test: Binding affinity to human partial length JNK3 (V28 to Q422 residues) expressed in HEK293 cells at <40 uM after 1 hr by Kinomescan method; type: cell-based; method in brief: as §3
[14] = target: T4, Mitogen-activated protein kinase 10; test: Binding affinity to human partial length JNK3 (V28 to Q422 residues) expressed in HEK293 cells measured after 1 hr by Kinomescan method; type: cell-based; method in brief: as §2
[15] = Cytotoxicity against human THP1-Blue cells assessed as effect on cell viability up to 50 uM after 24 hrs by CellTiter-Glo luminescent cell viability assay; type: cell-based
Method in brief: (§4)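 Viability of MonoMac-6 and THP-1Blue cells was tested with compound up to 50 µM for 24 h at 37 °C, 5% CO2. After 30 min equilibration to room temperature, CellTiter-Glo reagent was added and luminescence read. IC50 was derived from percent inhibition vs log concentration, at least five points.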

[16] = system: Transcription factor AP-1 (Homo sapiens); test: Inhibition of LPS-induced c-Jun phosphorylation at ser73 residues in human MONO-MAC-6 cells at 6.25 to 50 uM preincubated for 30 mins followed by LPS-stimulation and measured after 30 mins by Western blot analysis
MONO-MAC-6 = test: Cytotoxicity against human MONO-MAC-6 cells assessed as effect on cell viability up to 50 uM after 24 hrs by CellTiter-Glo luminescent cell viability assay; type: cell-based; conditions: mono-mac-6, 24 h; method in brief: as §4
[17] = target: T1, Mitogen-activated protein kinase 9; test: Binding affinity to human full-length JNK2 (M1 to Q382 residues) expressed in HEK293 cells measured after 1 hr by Kinomescan method; type: cell-based; method in brief: as §2
Target sequence in this assay (P45984 whole entry, the tested form may be a part): as the sequence (P45984 whole entry, looked up, the tested form may be a part) above

| Structure (SMILES) | inhibition [1] | inhibition [2] | inhibition [3] | Kd [4] | inhibition [5] | logP [6] | inhibition [7] | inhibition [8] | inhibition [9] | Kd [10] | Kd [11] | Activity [12] | Activity [13] | Kd [14] | Activity [15] | IC50 [2] | inhibition [16] | Activity (MONO-MAC-6) | IC50 [9] | Kd [17] |
| --- | --- | --- | --- | --- | --- | --- | --- | --- | --- | --- | --- | --- | --- | --- | --- | --- | --- | --- | --- | --- |
| O=c1c2ccccc2nc2n1-c1ccccc1/C2=N\O | > 90% | Dose-dependent effect | > 90% | 1100 nM | > 90% | 2.92 | > 90% | > 90% | Dose-dependent effect |  |  |  |  |  |  |  |  |  |  |  |
| O=C1c2ccccc2-n2c1nc1ccccc1c2=O [TRYPTANTHRIN] |  |  |  | 9200 nM |  |  |  |  |  | 7200 nM | 23000 nM | inactive | inactive |  |  |  |  |  |  |  |
| CCOC(=O)CO/N=C1\c2ccccc2-c2nc3ccccc3nc21 |  | Dose-dependent effect |  |  |  |  |  |  | Dose-dependent effect |  | 22 nM |  |  | 76 nM | Non-Toxic | 2500 nM | Active | Non-Toxic | 3300 nM | 735 nM |
